In ChEMBL document CHEMBL5724801, “EUbOPEN Chemogenomics Library - Multiplex” (2024):
Several values for one entry are separate records, joined by “and”; a condition that tells them apart may be missing. Equal entries are not always repeated.

Tested on: HEK-293T
Test: Multiplex assay against HEK293T
Assay type: toxicity, cell-based
Settings: human
How it was run: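 Hoechst33342, BioTracker Green Microtubule Cytoskeleton Dye, MitoTracker Red and Annexin V Alexa Fluor 680 were added to live cells at seeding, and imaging on a CQ1 microscope at 37°C and 5% CO2 followed compound addition. Gating by CellPathfinder machine learning separated cells into Hoechst high-intensity objects or normal cells, then normal cells into healthy, pyknosed or fragmented nuclei, then pyknosed cells into mitotic or apoptotic. Per cents of healthy-nucleus cells are reported for the tubulin, mitochondrial-mass and membrane-permeability phenotypes.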

[1] = 12 h, 1 µM, compound concentration 1 uM
[2] = 12 h, 10 µM, compound concentration 10 uM
[3] = 24 h, 1 µM, compound concentration 1 uM
[4] = 24 h, 10 µM, compound concentration 10 uM
[5] = 48 h, 1 µM, compound concentration 1 uM
[6] = 48 h, 10 µM, compound concentration 10 uM

For CN1[C@@H](CC(=O)c2ccccc2)CCC[C@H]1C[C@H](O)c1ccccc1.Cl [LOBELINE HYDROCHLORIDE], the “Population Apoptotic (%)” value [1] was 5.84% and 10.26%, the “Population Fragmented Nuclei (%)” value [1] was 1.05% and 2.84% and the “Population Hoechst High Intensity Objects (%)” value [1] was 0.52% and 0%. The “Population Membrane Permeable-Phenotype (%)” value [1] was 0%, the “Population Mitochondria Different-Phenotype (%)” value [1] was 33.04% and 30% and the “Population Mitotic Cells (%)” value [1] was 94.16% and 89.74%. The “Population Normal (%)” value [1] was 99.48% and 100%, the “Population Pyknosed Nuclei (%)” value [1] was 40.31% and 82.98% and the “Total Cell Count” value [1] was 384 and 141. The “Population Apoptotic (%)” value [2] was 13.08% and 13.61%, the “Population Fragmented Nuclei (%)” value [2] was 4.88% and 1.1% and the “Population Healthy Nuclei (%)” value [2] was 49.83% and 17.68%. The “Population Hoechst High Intensity Objects (%)” value [2] was 0% and 0.55%, the “Population Membrane Permeable-Phenotype (%)” value [2] was 0.7% and 0% and the “Population Mitochondria Different-Phenotype (%)” value [2] was 17.48% and 37.5%. The “Population Mitotic Cells (%)” value [2] was 86.92% and 86.39%, the “Population Normal (%)” value [2] was 100% and 99.45% and the “Population Pyknosed Nuclei (%)” value [2] was 45.3% and 81.22%. The “Total Cell Count” value [2] was 287 and 182, the “Population Apoptotic (%)” value [3] was 12.24% and 13.68% and the “Population Fragmented Nuclei (%)” value [3] was 2.04% and 2.68%. For the same compound, the “Population Healthy Nuclei (%)” value [3] was 74.92% and 33.56%, the “Population Hoechst High Intensity Objects (%)” value [3] was 0% and the “Population Membrane Permeable-Phenotype (%)” value [3] was 1.67% and 0%. For the same compound, the “Population Mitochondria Different-Phenotype (%)” value [3] was 11.3% and 14%, the “Population Mitotic Cells (%)” value [3] was 87.76% and 86.32% and the “Population Normal (%)” value [3] was 100%. The “Population Pyknosed Nuclei (%)” value [3] was 23.04% and 63.76%, the “Population Tubulin-Different-Phenotype (%)” value [3] was 10.46% and 6% and the “Population Apoptotic (%)” value [4] was 16.35% and 24.8%. The “Population Fragmented Nuclei (%)” value [4] was 2.39% and 1.53%, the “Population Healthy Nuclei (%)” value [4] was 69.95% and 34.69% and the “Population Hoechst High Intensity Objects (%)” value [4] was 0%. The “Population Membrane Permeable-Phenotype (%)” value [4] was 1.52% and 1.47%, the “Population Mitochondria Different-Phenotype (%)” value [4] was 18.63% and 22.06% and the “Population Mitotic Cells (%)” value [4] was 83.65% and 75.2%. For the same compound, the “Population Normal (%)” value [4] was 100%, the “Population Pyknosed Nuclei (%)” value [4] was 27.66% and 63.78% and the “Population Tubulin-Different-Phenotype (%)” value [4] was 12.55% and 11.76%. The “Total Cell Count” value [4] was 376 and 196, the “Population Apoptotic (%)” value [5] was 7.27% and 13.92% and the “Population Fragmented Nuclei (%)” value [5] was 2.75% and 1.71%. For the same compound, the “Population Healthy Nuclei (%)” value [5] was 84.62% and 53.14%, the “Population Hoechst High Intensity Objects (%)” value [5] was 0% and the “Population Membrane Permeable-Phenotype (%)” value [5] was 5.33% and 1.08%. The “Population Mitochondria Different-Phenotype (%)” value [5] was 11.75% and 19.35%, the “Population Mitotic Cells (%)” value [5] was 92.73% and 86.08% and the “Population Normal (%)” value [5] was 100%. For the same compound, the “Population Fragmented Nuclei (%)” value [6] was 2.84% and 1.89%, the “Population Healthy Nuclei (%)” value [6] was 86.48% and 58.49% and the “Population Hoechst High Intensity Objects (%)” value [6] was 0% and 0.75%. For the same compound, the “Population Membrane Permeable-Phenotype (%)” value [6] was 2.5% and 0%, the “Population Mitochondria Different-Phenotype (%)” value [6] was 30.22% and 37.42% and the “Population Mitotic Cells (%)” value [6] was 94.68% and 75.24%. The “Population Normal (%)” value [6] was 100% and 99.25%.
Nc1nc(CC(=O)Nc2ccc(CCNC[C@H](O)c3ccccc3)cc2)cs1 [MIRABEGRON] was tested, and the “Population Apoptotic (%)” value [1] was 22% and 55%, the “Population Fragmented Nuclei (%)” value [1] was 5% and 8% and the “Population Healthy Nuclei (%)” value [1] was 84% and 80%. For the same compound, the “Population Hoechst High Intensity Objects (%)” value [1] was 5%, the “Population Membrane Permeable-Phenotype (%)” value [1] was 0% and the “Population Mitochondria Different-Phenotype (%)” value [1] was 45% and 56%. For the same compound, the “Population Mitotic Cells (%)” value [1] was 77% and 44%, the “Population Normal (%)” value [1] was 94% and the “Population Pyknosed Nuclei (%)” value [1] was 10% and 11%. For the same compound, the “Population Tubulin-Different-Phenotype (%)” value [1] was 19%, the “Total Cell Count” value [1] was 455 and 332 and the “Population Apoptotic (%)” value [2] was 32% and 44%. The “Population Fragmented Nuclei (%)” value [2] was 5% and 11%, the “Population Healthy Nuclei (%)” value [2] was 77% and 74% and the “Population Hoechst High Intensity Objects (%)” value [2] was 7% and 8%. For the same compound, the “Population Membrane Permeable-Phenotype (%)” value [2] was 0%, the “Population Mitochondria Different-Phenotype (%)” value [2] was 51% and 64% and the “Population Mitotic Cells (%)” value [2] was 67% and 56%. For the same compound, the “Population Normal (%)” value [2] was 92% and 91%, the “Population Pyknosed Nuclei (%)” value [2] was 17% and 14% and the “Population Tubulin-Different-Phenotype (%)” value [2] was 41% and 29%. For the same compound, the “Total Cell Count” value [2] was 423 and 388, the “Population Apoptotic (%)” value [3] was 28% and 27% and the “Population Fragmented Nuclei (%)” value [3] was 10% and 8%. For the same compound, the “Population Healthy Nuclei (%)” value [3] was 80% and 83%, the “Population Hoechst High Intensity Objects (%)” value [3] was 2% and 3% and the “Population Membrane Permeable-Phenotype (%)” value [3] was 0%. For the same compound, the “Population Mitochondria Different-Phenotype (%)” value [3] was 30% and 41%, the “Population Mitotic Cells (%)” value [3] was 71% and 72% and the “Population Normal (%)” value [3] was 97% and 96%. For the same compound, the “Population Pyknosed Nuclei (%)” value [3] was 9% and 7%, the “Population Tubulin-Different-Phenotype (%)” value [3] was 14% and 13% and the “Total Cell Count” value [3] was 635 and 390. For the same compound, the “Population Apoptotic (%)” value [4] was 31% and 35%, the “Population Fragmented Nuclei (%)” value [4] was 8% and 9% and the “Population Healthy Nuclei (%)” value [4] was 77% and 82%. For the same compound, the “Population Hoechst High Intensity Objects (%)” value [4] was 4% and 5%, the “Population Membrane Permeable-Phenotype (%)” value [4] was 0% and the “Population Mitochondria Different-Phenotype (%)” value [4] was 32% and 49%. The “Population Mitotic Cells (%)” value [4] was 68% and 64%, the “Population Normal (%)” value [4] was 95% and 94% and the “Population Pyknosed Nuclei (%)” value [4] was 13% and 7%. For the same compound, the “Population Tubulin-Different-Phenotype (%)” value [4] was 23%, the “Total Cell Count” value [4] was 552 and 524 and the “Population Apoptotic (%)” value [5] was 18% and 28%. For the same compound, the “Population Fragmented Nuclei (%)” value [5] was 13% and 17%, the “Population Healthy Nuclei (%)” value [5] was 80% and 76% and the “Population Hoechst High Intensity Objects (%)” value [5] was 1% and 0%. The “Population Membrane Permeable-Phenotype (%)” value [5] was 1%, the “Population Mitochondria Different-Phenotype (%)” value [5] was 14% and 21% and the “Population Mitotic Cells (%)” value [5] was 81% and 71%. The “Population Normal (%)” value [5] was 98% and 99%, the “Population Pyknosed Nuclei (%)” value [5] was 5% and the “Population Tubulin-Different-Phenotype (%)” value [5] was 10%. For the same compound, the “Total Cell Count” value [5] was 1141 and 662, the “Population Apoptotic (%)” value [6] was 26% and 28% and the “Population Fragmented Nuclei (%)” value [6] was 12%. For the same compound, the “Population Healthy Nuclei (%)” value [6] was 78% and 80%, the “Population Hoechst High Intensity Objects (%)” value [6] was 3% and 2% and the “Population Membrane Permeable-Phenotype (%)” value [6] was 0%. For the same compound, the “Population Mitochondria Different-Phenotype (%)” value [6] was 25% and 30%, the “Population Mitotic Cells (%)” value [6] was 73% and 71% and the “Population Normal (%)” value [6] was 96% and 97%. The “Population Pyknosed Nuclei (%)” value [6] was 8% and 6%, the “Population Tubulin-Different-Phenotype (%)” value [6] was 16% and 15% and the “Total Cell Count” value [6] was 818 and 750.
